{
  "source": "paper PMC4817271",
  "about": "(Journal of medicinal chemistry, 2015)",
  "key": {"[1]": {"assay": "Rat iv cassette PK tissue distribution", "type": "in vivo", "conditions": "0.2 mg/kg", "how_it_was_run": "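Cassette dosing in rats: iv at 0.2 mg/kg per compound, as a solution in 8% EtOH, 30% PEG 400 and 62% DMSO (2 mg/mL total), n=2. Single time point brain and plasma sampling at 15 min after dose. Kp = total brain/total plasma; Kp,uu = (brain fu × total brain)/(plasma fu × total plasma).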"}, "[2]": {"assay": "Mouse plasma protein binding", "type": "in vitro ADME"}, "[3]": {"target": "P-gp (MDR1) (Homo sapiens, UniProt P08183)", "sequence (P08183 whole entry)": "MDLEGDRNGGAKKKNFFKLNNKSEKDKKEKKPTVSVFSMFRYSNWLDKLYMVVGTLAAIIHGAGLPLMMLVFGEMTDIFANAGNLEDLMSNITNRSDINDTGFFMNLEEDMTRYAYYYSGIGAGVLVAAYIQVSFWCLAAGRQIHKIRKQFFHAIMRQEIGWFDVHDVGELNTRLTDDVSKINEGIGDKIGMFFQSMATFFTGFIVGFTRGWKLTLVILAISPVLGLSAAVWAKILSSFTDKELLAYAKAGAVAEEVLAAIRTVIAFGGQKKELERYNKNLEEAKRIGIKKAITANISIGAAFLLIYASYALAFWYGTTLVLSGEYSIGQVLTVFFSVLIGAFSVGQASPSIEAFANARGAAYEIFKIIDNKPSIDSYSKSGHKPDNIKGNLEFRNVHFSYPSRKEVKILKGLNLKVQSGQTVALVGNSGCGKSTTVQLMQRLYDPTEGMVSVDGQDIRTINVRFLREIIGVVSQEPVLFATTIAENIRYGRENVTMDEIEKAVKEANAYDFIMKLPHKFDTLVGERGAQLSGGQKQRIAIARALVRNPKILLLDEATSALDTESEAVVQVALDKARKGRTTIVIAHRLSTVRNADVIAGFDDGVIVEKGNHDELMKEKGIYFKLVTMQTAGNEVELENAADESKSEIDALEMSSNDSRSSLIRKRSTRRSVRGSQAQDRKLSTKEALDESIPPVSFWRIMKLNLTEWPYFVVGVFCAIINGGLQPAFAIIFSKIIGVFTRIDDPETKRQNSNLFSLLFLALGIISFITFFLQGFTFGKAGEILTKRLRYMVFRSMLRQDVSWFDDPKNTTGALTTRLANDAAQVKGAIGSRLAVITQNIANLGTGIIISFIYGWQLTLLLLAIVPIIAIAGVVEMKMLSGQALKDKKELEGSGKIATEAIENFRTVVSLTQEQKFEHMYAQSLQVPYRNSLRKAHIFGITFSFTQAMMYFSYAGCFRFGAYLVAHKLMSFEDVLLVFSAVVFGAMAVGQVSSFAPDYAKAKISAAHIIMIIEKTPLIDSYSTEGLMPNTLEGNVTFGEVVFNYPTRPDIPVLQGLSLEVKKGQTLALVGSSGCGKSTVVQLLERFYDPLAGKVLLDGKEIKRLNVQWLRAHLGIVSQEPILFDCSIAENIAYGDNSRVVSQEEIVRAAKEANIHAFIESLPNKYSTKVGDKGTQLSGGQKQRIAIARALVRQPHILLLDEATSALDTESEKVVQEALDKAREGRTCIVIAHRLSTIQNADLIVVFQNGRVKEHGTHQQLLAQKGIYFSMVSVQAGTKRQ", "assay": "Permeability in MDR1-MDCK cells", "type": "in vitro ADME", "conditions": "dog (MDCK cells), human MDR1 expressed"}, "[4]": {"system": "P-gp", "assay": "Mouse IP tissue distribution with P-gp inhibitor 109 pretreatment", "type": "in vivo", "conditions": "mouse, brain, ip, with 109 (elacridar), 20 mg/kg, dosed 1 h before compound 58", "how_it_was_run": "(§1)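 Mice were pretreated with the P-gp inhibitor elacridar at 20 mg/kg 1 h before the test compound. Test compound was given ip at 30 mg/kg as a fine homogeneous suspension in 10% Tween-80 in water (n=2). Brain and plasma were sampled 15 min after dosing. Kp = total brain/total plasma; Kp,uu = (brain fu × total brain)/(plasma fu × total plasma).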"}, "[5]": {"assay": "Mouse IP tissue distribution with P-gp inhibitor 109 pretreatment", "type": "in vivo", "how_it_was_run": "as §1"}, "[6]": {"target": "rat mGlu2 (Rattus norvegicus, UniProt P31421)", "sequence (P31421 19-872)": "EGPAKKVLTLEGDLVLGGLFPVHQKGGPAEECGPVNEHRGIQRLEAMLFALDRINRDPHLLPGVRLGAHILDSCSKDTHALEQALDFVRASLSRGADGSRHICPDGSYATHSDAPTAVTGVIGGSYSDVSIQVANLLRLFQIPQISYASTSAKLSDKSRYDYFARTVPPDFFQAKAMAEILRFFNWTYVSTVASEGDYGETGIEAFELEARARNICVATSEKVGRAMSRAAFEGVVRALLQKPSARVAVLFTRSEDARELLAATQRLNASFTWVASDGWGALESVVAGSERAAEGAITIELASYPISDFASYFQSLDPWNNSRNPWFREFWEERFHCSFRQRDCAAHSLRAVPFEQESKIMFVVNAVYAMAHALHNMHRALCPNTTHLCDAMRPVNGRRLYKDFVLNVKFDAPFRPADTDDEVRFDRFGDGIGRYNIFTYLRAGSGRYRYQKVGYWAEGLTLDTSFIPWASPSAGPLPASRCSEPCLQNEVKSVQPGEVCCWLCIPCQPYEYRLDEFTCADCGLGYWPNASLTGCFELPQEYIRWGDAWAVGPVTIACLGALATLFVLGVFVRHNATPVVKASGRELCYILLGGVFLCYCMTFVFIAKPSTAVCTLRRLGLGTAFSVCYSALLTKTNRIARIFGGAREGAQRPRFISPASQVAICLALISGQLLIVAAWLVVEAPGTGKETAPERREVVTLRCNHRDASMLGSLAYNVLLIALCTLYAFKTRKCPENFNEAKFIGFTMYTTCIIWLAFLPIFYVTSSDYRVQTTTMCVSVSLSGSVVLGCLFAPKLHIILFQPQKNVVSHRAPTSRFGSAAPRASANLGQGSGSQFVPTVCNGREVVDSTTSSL", "assay": "Calcium mobilization mGlu2 assay", "type": "cell-based", "conditions": "for IC50: average of n ≥ 3", "how_it_was_run": "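Fluorescence calcium-mobilization read-out in a cell line stably co-expressing rat mGlu2 and the promiscuous G-protein Gα15. Test compound was applied up to 30 μM, and NAM activity was measured as inhibition of the glutamate response. Values are the average of n=3. LLE = pIC50 − cLogP, with cLogP calculated by software.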"}, "[7]": {"assay": "Rat IP tissue distribution", "type": "in vivo", "how_it_was_run": "(§2)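 Single time point tissue distribution in mice or rats (n=2). Test compound was given ip at 30 mg/kg as a fine homogeneous suspension in 10% Tween-80 in water. Brain and plasma concentrations were taken 15 min after dosing. Kp = total brain/total plasma; Kp,uu = unbound brain (brain fu × total brain)/unbound plasma (plasma fu × total plasma).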"}, "[8]": {"system": "panel of 68 clinically relevant GPCRs, ion channels, kinases, and transporters", "assay": "Radioligand binding assay panel", "conditions": "10 μM; significant = more than 50% inhibition of radioligand binding"}, "[9]": {"assay": "Rat IV PK", "type": "in vivo", "how_it_was_run": "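Rats received test compound iv at 0.2 mg/kg as a solution in 9% EtOH, 38% PEG 400 and 53% DMSO (1 mg/mL dosing solution), n=2. Plasma time course gave half-life, plasma clearance and volume of distribution at steady state.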"}, "[10]": {"assay": "Mouse IP tissue distribution", "type": "in vivo", "how_it_was_run": "as §2"}, "[11]": {"assay": "Protein binding in rat brain homogenates", "type": "in vitro ADME", "conditions": "brain homogenate"}, "[12]": {"assay": "Protein binding in mouse brain homogenates", "type": "in vitro ADME", "conditions": "brain homogenate"}, "[13]": {"system": "other members of the mGlu family", "assay": "Fold-shift selectivity experiments versus other mGlus", "type": "cell-based", "conditions": "effect of 10 μM compound on orthosteric agonist CRC"}, "[14]": {"target": "T1, human M1 (Homo sapiens, UniProt P11229)", "T1 sequence (P11229 1-460)": "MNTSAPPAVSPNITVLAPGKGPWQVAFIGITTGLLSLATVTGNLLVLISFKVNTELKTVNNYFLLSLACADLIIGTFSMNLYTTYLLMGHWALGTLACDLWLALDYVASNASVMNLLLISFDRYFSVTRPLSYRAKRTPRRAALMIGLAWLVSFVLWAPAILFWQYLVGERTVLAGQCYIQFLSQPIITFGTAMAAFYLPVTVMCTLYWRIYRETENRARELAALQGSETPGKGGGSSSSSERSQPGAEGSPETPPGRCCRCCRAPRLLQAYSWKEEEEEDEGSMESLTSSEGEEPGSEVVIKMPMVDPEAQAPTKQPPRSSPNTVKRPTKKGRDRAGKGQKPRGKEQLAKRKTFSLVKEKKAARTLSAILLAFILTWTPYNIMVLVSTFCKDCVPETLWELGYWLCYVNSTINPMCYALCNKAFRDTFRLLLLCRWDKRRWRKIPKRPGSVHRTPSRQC", "assay": "Human M1 functional assay", "type": "cell-based", "conditions": "up to the highest concentration tested (30 μM)"}, "[15]": {"assay": "Intrinsic clearance in rat liver microsomes, predicted hepatic clearance", "type": "in vitro ADME", "how_it_was_run": "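Test compound was incubated with rat liver microsomes to give intrinsic clearance (CLint), which was converted to predicted hepatic clearance. Compounds were binned against hepatic blood flow: low (<1/3), moderate (1/3 to 2/3) or high (>2/3).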"}, "[16]": {"assay": "Rat plasma protein binding", "type": "in vitro ADME"}, "[17]": {"conditions": "mouse ip 30 mg/kg, 15 min after dose, 109 dosed 1 h prior at 20 mg/kg"}, "[18]": {"conditions": "rat ip 30 mg/kg, 15 min after dose"}, "[19]": {"conditions": "mouse ip 30 mg/kg, 15 min after dose"}},
  "data": [
    {"smiles": "C[C@@H]1CN(Cc2ccc3c(c2)c(=O)c(C(N)=O)cn3-c2ccc(F)cc2)C[C@H](C)O1", "note": "[Compound 58, 6-((cis-2,6-Dimethylmorpholino)methyl)-1-(4-fluorophenyl)-4-oxo-1,4-dihydroquinoline-3-carboxamide]", "values": [
      {"measurement": "Kp at 0.25 h", "setting": "[1]; brain", "value": 0.32},
      {"measurement": "Kp uu at 0.25 h", "setting": "[1]; brain", "value": 0.23},
      {"measurement": "concentration at 15 min", "setting": "[1]; brain", "value": 18, "unit": "nM"},
      {"measurement": "concentration at 15 min", "setting": "[1]; plasma", "value": 56.9, "unit": "nM"},
      {"measurement": "fraction unbound", "setting": "[2]", "value": 0.315},
      {"measurement": "Papp A→B", "setting": "[3]", "value": 1.54, "unit": "×10⁻⁶ cm/s"},
      {"measurement": "Papp B→A", "setting": "[3]", "value": 79.7, "unit": "×10⁻⁶ cm/s"},
      {"measurement": "efflux ratio", "setting": "[3]", "value": 52},
      {"measurement": "Kp at 15 min", "setting": "[4]", "value": 2.1},
      {"measurement": "Kp uu at 15 min", "setting": "[4]", "value": 1.7},
      {"measurement": "unbound brain exposure relative to mGlu2 IC50", "setting": "[5]; 30 mg/kg ip with P-gp inhibitor pretreatment", "value": "more than 5 fold"},
      {"measurement": "increase of exposure in the brain after pretreatment with 109 (elacridar)", "setting": "[5]; mouse ip 30 mg/kg", "value": "more than 6 fold"},
      {"measurement": "brain concentration", "setting": "[5]; [17]", "value": 4580, "unit": "nm"},
      {"measurement": "plasma concentration", "setting": "[5]; [17]", "value": 2160, "unit": "nm"},
      {"measurement": "LLE", "setting": "[6]; LLE = pIC50 – cLogP", "value": 3.59},
      {"measurement": "% Glu max ± SEM", "setting": "[6]; amplitude of response in presence of 30 μM test compound as percentage of maximal response (100 μM glutamate)", "value": "1.48 ± 0.29", "unit": "%"},
      {"measurement": "IC50", "setting": "[6]; mGlu2 IC50, calcium mobilization", "value": 207, "unit": "nM"},
      {"measurement": "IC50", "setting": "[6]; mGlu2 pIC50 ± SEM, calcium mobilization", "value": 204, "unit": "nM"},
      {"measurement": "brain concentration", "setting": "[7]; [18]", "value": 760, "unit": "nM"},
      {"measurement": "plasma concentration", "setting": "[7]; [18]", "value": 3900, "unit": "nM"},
      {"measurement": "Kp at 0.25 h", "setting": "[7]; rat, brain, ip, 30 mg/kg", "value": 0.2},
      {"measurement": "Kp uu at 0.25 h", "setting": "[7]; rat, brain, ip, 30 mg/kg", "value": 0.12},
      {"measurement": "concentration at 15 min", "setting": "[7]; rat, brain, ip, 30 mg/kg, unbound brain concentration, rat ip 30 mg/kg", "value": 145, "unit": "nM"},
      {"measurement": "ancillary pharmacology, radioligand binding panel responses", "setting": "[8]", "value": "no significant responses"},
      {"measurement": "clearance in vivo", "setting": "[9]; rat iv time course study", "value": "high clearance"},
      {"measurement": "Vd", "setting": "[9]; rat, plasma, iv, 0.2 mg/kg", "value": 13.3, "unit": "L/kg"},
      {"measurement": "clearance", "setting": "[9]; rat, plasma, iv, 0.2 mg/kg", "value": 75.8, "unit": "mL/min/kg"},
      {"measurement": "half-life", "setting": "[9]; rat, plasma, iv, 0.2 mg/kg, half-life, rat iv time course study", "value": "~2", "unit": "h"},
      {"measurement": "half-life", "setting": "[9]; rat, plasma, iv, 0.2 mg/kg, t1/2, rat iv 0.2 mg/kg", "value": 2.35, "unit": "h"},
      {"measurement": "brain concentration", "setting": "[10]; [19]", "value": 716, "unit": "nm"},
      {"measurement": "plasma concentration", "setting": "[10]; [19]", "value": 1820, "unit": "nm"},
      {"measurement": "Kp at 0.25 h", "setting": "[10]; mouse, brain, ip, 30 mg/kg", "value": 0.39},
      {"measurement": "Kp uu at 0.25 h", "setting": "[10]; mouse, brain, ip, 30 mg/kg", "value": 0.32},
      {"measurement": "concentration at 15 min", "setting": "[10]; mouse, brain, ip, 30 mg/kg, brain concentration, mouse ip 30 mg/kg", "value": 716, "unit": "nM"},
      {"measurement": "concentration at 15 min", "setting": "[10]; mouse, brain, ip, 30 mg/kg, unbound brain concentration, mouse ip 30 mg/kg", "value": 184, "unit": "nM"},
      {"measurement": "fraction unbound", "setting": "[11]", "value": 0.191},
      {"measurement": "fraction unbound", "setting": "[11]; mouse", "value": "0.25 to 0.3"},
      {"measurement": "fraction unbound", "setting": "[12]", "value": 0.257},
      {"measurement": "activity at the other mGlus", "setting": "[13]", "value": "no activity"},
      {"measurement": "human M1 activity", "setting": "[14]", "value": "no activity"},
      {"measurement": "predicted hepatic clearance group", "setting": "[15]; binned from CLint in rat liver microsomes", "value": "low–moderate"},
      {"measurement": "rat CLhep", "setting": "[15]; predicted hepatic clearance based on CLint in rat liver microsomes", "value": 24.5, "unit": "mL/min/kg"},
      {"measurement": "unbound in rat plasma", "setting": "[16]", "value": "approximately 30%"},
      {"measurement": "fraction unbound", "setting": "[16]; rat, plasma", "value": 0.306}
    ]}
  ]
}
